This is an account of results in PubChem BioAssay.

Values without a mark were called inactive. Results filed as inconclusive are left out. Active and inactive are the calls of the source.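 How the source made its calls, unless noted: active means inhibition over a set limit, the all-compound mean plus 3 SD, in both replicate runs; inconclusive means over that limit in just one replicate run; inactive means at or under that limit in both runs.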

The term viability denotes a read-out of living cells in per cent, often relative to untreated cells. In general, inhibition refers to the drop in the measured response relative to a control, in per cent.

A short description of experiment [1]: S. cerevisiae growth inhibition in permissive medium (OD615), pilot counter-assay for S. cerevisiae lifespan shortening project, permissive growth control (AID 705;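 active means growth inhibition above 25% in both replicates, a cutoff set 3 SD above the mean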). To be noted: OD615, 24 h, at 10 µM, hits give high values. Put shortly:
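Material: engineered DeaD yeast; Compound: one dose 10 µM, DMSO 0.25% final; Detection: absorbance (optical density) at 615 nm; Buffer or medium: permissive raffinose/galactose medium; Timing: 24 h exposure, 30 °C.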

Experiment [2] in a line: S. cerevisiae growth inhibition in restrictive medium, OD615, pilot screen, restrictive growth control, yeast lifespan reduction project (AID 706;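 active means growth inhibition above a set limit, 3 SD over mean compound inhibition, in both replicates, cut at about 43% in these data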;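 further: modified DeaD lifespan yeast strain shifted to restrictive glucose medium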). To be noted: OD615, 48 h, at 10 µM, hits give high values. An outline of the steps: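 Buffer or medium: restrictive glucose medium (CSMM-D); test system: modified S. cerevisiae; doses: single dose of 10 µM compound final, 0.25% DMSO; schedule: 48 h compound exposure at 30 °C; detection: absorbance (optical density) measured at 615 nm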

A short description of experiment [3]: doxorubicin toxicity protection in MRP-1 cells – H69AR cells, CellTiter-Glo, duplicate, MRP-1 activator project, pilot screen (AID 807;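 active means viability increase at or above a cutoff of the median across tested compounds plus 3 SD, cut at about 8.5% in these data, passing the limit was not always enough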;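 further: compound pretreatment 18-22 h then 72 h combined with doxorubicin; 0% = doxorubicin alone and 100% = vehicle without doxorubicin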). To be noted: H69AR viability with doxorubicin, CellTiter-Glo luminescence; at 10 µM; hits give high values. For orientation: In ATP-based viability assays light output follows the ATP content of the culture.
Experiment [4] can be described thus: viability of HCT116 without oncogenic beta-catenin – human colon tumor cells, pilot screen (AID 823;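 active means cell viability at or below a set limit in both duplicate runs, the limit being the all-compound median minus 4 SD, cut at about 23% in these data, passing the limit was not always enough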;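 further: 0% = wells killed by 20 µM Hyamine and 100% = untreated DMSO cell wells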). To be noted: HCT116 beta-catenin knockout viability, CellTiter-Glo, 60 h; at 10 µM; hits give low values.
A short description of experiment [5]: viability of PTEN-null HCT116 cells – cell-based, HCT116 clonal line, CellTiter-Glo, pilot screen (AID 824;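 active means viability at or below 27.92% in each of two runs, the all-compound median minus 4 SD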;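 further: 0% = 20 µM Hyamine control and 100% = vehicle cell control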). To be noted: HCT116 PTEN-deleted viability, 60 h, at 10 µM, hits give low values.
Experiment [6] is described as follows: RAM pathway blockade in budding yeast – dse1pr::URA3 reporter, 5-FOA selection, pilot screen (AID 869).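 Further: 0% = DMSO wells with no growth and 100% = 10 µM 1-NA-PP1 with full growth; RAM network block rescues cells from 5-FOA so hits raise OD615 growth.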 To be noted: S. cerevisiae dse1pr::URA3 5-FOA growth, OD615, 2 d; at 10 µM; hits give high values; strain carries analog-sensitive mutant Cbk1 kinase.
Experiment [7] can be described thus: RAM signaling pathway blockade in yeast – S. cerevisiae, Pdr1DBD-CYC8 efflux-inhibited sensitized strain, primary screen (AID 1298;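 active means RAM network inhibition above 8.4% in each of two replicates, 3 SD over the compound average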;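 further: 0% = DMSO untreated cells without growth and 100% = 10 µM 1-NA-PP1 full growth; higher means more yeast growth rescued from 5-FOA killing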). To be noted: S. cerevisiae cbk1-as DSE1-URA3 strain, 5-FOA growth OD615, 2 d; at 50 µM; hits give high values.

Turning to `Oc1cc(Cc2ccccc2)cnc1CN1CCOCC1`, the values for the growth inhibition in experiment [1] and in experiment [2] were 1.49% and 2.83%, respectively. Further, in experiment [3], the viability increase was -0.73%. The viability was 96.8% in experiment [4] and 87.3% in experiment [5]. Further, in experiment [6], the inhibition is 0.81%. The RAM network inhibition in experiment [7] was 1.51%.

`COc1ccc(C2NC(=O)NC(C)=C2C(=O)Nc2cccc(C)c2C)cc1` (stereo not drawn): the values for the growth inhibition in experiment [1] and in experiment [2] were -6.41% and 1.47%, respectively. Besides, in experiment [3], the viability increase was -1.09%. In addition, the results for the viability in experiment [4] and in experiment [5] were 101% and 103%, respectively. Besides, the inhibition in experiment [6] was 0.77%. In addition, in experiment [7], the RAM network inhibition is 1.64%.

As for `O=C(Nc1ccon1)c1cccc(C(F)(F)F)c1`, the growth inhibition in experiment [1] was -9.21%; in experiment [2], -5.36%. Further, in experiment [3], the viability increase is 2.41%. In addition, the viability is 104% in experiment [4] and 101% in experiment [5]. Besides, the inhibition in experiment [6] was 0.075%. Moreover, the RAM network inhibition in experiment [7] is 0.62%.

With `COc1ccccc1-c1nc(-c2ccccn2)no1`, the growth inhibition in experiment [1] is -10.5%; in experiment [2] it was -2.21%. For the same molecule, the viability increase in experiment [3] is -5.99%. The viability in experiment [4] is 45.5%; in experiment [5], 39.7%. Besides, the inhibition in experiment [6] is 0.975%. The RAM network inhibition in experiment [7] is 0.42%.

In the case of `Cc1ccccc1-n1c(SC/C(O)=C(\C#N)c2nc3ccccc3[nH]2)nnc1-c1ccncc1`, the growth inhibition in experiment [1] was 2.37%; in experiment [2] it was 19.1%. The viability increase in experiment [3] is -3.4%. Moreover, the viability was 93.5% in experiment [4] and 81.7% in experiment [5]. Moreover, the inhibition in experiment [6] was 2.92%. Also, the RAM network inhibition in experiment [7] is 2.28%.

Consider `CCC(C)NC(=O)CS(=O)Cc1nc(-c2cccc(OC)c2)oc1C` (stereo not drawn), for which the growth inhibition in experiment [1] was -12.5%; in experiment [2], -1.45%. The viability increase in experiment [3] was -1.45%. Besides, the viability was 98% in experiment [4] and 94.5% in experiment [5]. Moreover, the inhibition in experiment [6] was 1.23%. Also, the RAM network inhibition in experiment [7] is 4.44%.

`COc1ccc(NC(=O)c2cnc3ccccn3c2=O)cc1OC`: the results for the growth inhibition in experiment [1] and in experiment [2] were -5.08% and 4.28%, respectively. The viability increase in experiment [3] is -0.04%. Besides, the viability in experiment [4] was 101%; in experiment [5], 91.3%. The inhibition in experiment [6] was 0.665%. Moreover, in experiment [7], the RAM network inhibition was 1.96%.

On to `CCCCCSc1nc2c(c(=O)[nH]c(=O)n2C)n1C`, for which the growth inhibition in experiment [1] is -12.6%; in experiment [2], -5.52%. Besides, in experiment [3], the viability increase was -2.27%. Moreover, the viability is 90.3% in experiment [4] and 79.6% in experiment [5]. Also, the inhibition in experiment [6] is 2.1%. In experiment [7], the RAM network inhibition is 0.68%.

In the case of `CCOC(=O)CNc1c(N2CCN(c3ccccn3)CC2)c(=O)c1=O`, the growth inhibition in experiment [1] was 2.94%; in experiment [2], 13.8%. Moreover, in experiment [3], the viability increase is -1.12%. Further, the results for the viability in experiment [4] and in experiment [5] were 110% and 102%, respectively. Besides, the inhibition in experiment [6] was 1.91%. The RAM network inhibition in experiment [7] is -0.36%.

`O=C1Nc2ccc(S(=O)(=O)N3CCCC3C(=O)O)c3cccc1c23` (stereo not drawn): the growth inhibition in experiment [1] was 1.8%; in experiment [2] it was -5.75%. Further, in experiment [3], the viability increase is -2.22%. Also, the viability in experiment [4] was 92.8%; in experiment [5] it was 96.8%. Further, the inhibition in experiment [6] is 0.57%. Moreover, the RAM network inhibition in experiment [7] is 0.21%.

In the case of `CCOC(=O)N1CCC(N2C(=O)c3ccccc3C2=O)CC1`, the growth inhibition in experiment [1] is -1.78%; in experiment [2], -3.71%. In addition, in experiment [3], the viability increase was 0.37%. Further, the values for the viability in experiment [4] and in experiment [5] were 102% and 98.8%, respectively. For the same molecule, the inhibition in experiment [6] is 1.98%. In addition, the RAM network inhibition in experiment [7] was -0.31%.

For `COc1ccc2[nH]c(C)c(CCN3C(=O)C4C5C=CC(C5)C4C3=O)c2c1` (stereo not drawn), the growth inhibition was -3.19% in experiment [1] and 5.9% in experiment [2]. In experiment [3], the viability increase was -2.43%. The viability in experiment [4] was 106%; in experiment [5], 94.9%. The inhibition in experiment [6] is 0.285%. Moreover, the RAM network inhibition in experiment [7] was 4.02%.

As for `Cc1ccc(C)c2[nH]c(=O)c(CCNC(=O)CC(C)C)cc12`, the growth inhibition was -2.83% in experiment [1] and -10.7% in experiment [2]. Also, the viability increase in experiment [3] was -1.74%. Also, the viability was 103% in experiment [4] and 108% in experiment [5]. For the same molecule, the inhibition in experiment [6] is 1.75%. Besides, in experiment [7], the RAM network inhibition was 8.88%.

On to `COc1cccc(C(=O)Nc2ccc(S(=O)(=O)Nc3onc(C)c3C)cc2)c1`, for which the growth inhibition in experiment [1] is -9.3%; in experiment [2] it was -14.8%. The viability increase in experiment [3] was 0.25%. Moreover, the viability in experiment [4] is 96.1%; in experiment [5], 97.9%. The inhibition in experiment [6] was 1.99%. In addition, in experiment [7], the RAM network inhibition was 7.93%.

As to `O=c1[nH]c(NC2CCCCC2)nnc1Cc1ccccc1`, the growth inhibition in experiment [1] is -10%; in experiment [2], -5.11%. Further, the viability increase in experiment [3] is 0.04%. Further, the viability in experiment [4] is 102%; in experiment [5], 97.6%. Moreover, the inhibition in experiment [6] is 2.53%. In addition, in experiment [7], the RAM network inhibition was 1.52%.

In the case of `COc1ccccc1NC(=O)Cc1noc(CSc2nnc(C)s2)n1`, the growth inhibition was -3.75% in experiment [1] and 0.765% in experiment [2]. In addition, the viability increase in experiment [3] was -2.11%. Also, the viability in experiment [4] was 97.2%; in experiment [5], 97.6%. Besides, in experiment [6], the inhibition is 0.43%. Moreover, the RAM network inhibition in experiment [7] is 5.03%.

`COc1ccc(OCc2nnc3n2N=C(c2ccc(OC)cc2)CS3)cc1`: the figures for the growth inhibition in experiment [1] and in experiment [2] were 7.92% and 57.4% (active), respectively. In addition, the viability increase in experiment [3] was -2.84%. Further, the figures for the viability in experiment [4] and in experiment [5] were 69.9% and 66.4%, respectively. Besides, the inhibition in experiment [6] is 2.15%. For the same molecule, the RAM network inhibition in experiment [7] is 7.82%.

On to `O=C(NC1CSC/C1=N\O)c1ccccc1` (stereo not drawn), for which the growth inhibition in experiment [1] is -9.51%; in experiment [2] it was -1.84%. Further, the viability increase in experiment [3] is -2.52%. The viability was 103% in experiment [4] and 101% in experiment [5]. In addition, the inhibition in experiment [6] is 1.17%. In experiment [7], the RAM network inhibition is 1.84%.

Take `Nc1ccccc1-c1nnc(SCc2ccccc2F)[nH]c1=O`: the growth inhibition is -8.6% in experiment [1] and 6.34% in experiment [2]. The viability increase in experiment [3] is 2.02%. In addition, the viability in experiment [4] is 95.9%; in experiment [5], 89.9%. Besides, in experiment [6], the inhibition is 0.695%. Besides, in experiment [7], the RAM network inhibition was 4.24%.

`COc1cccc(N2C(=O)C3ON(c4ccccc4)C(c4cccs4)C3C2=O)c1` (stereo not drawn): the growth inhibition in experiment [1] was -13%; in experiment [2] it was 15.5%. In addition, the viability increase in experiment [3] is -0.83%. Further, the viability is 107% in experiment [4] and 97.8% in experiment [5]. Besides, the inhibition in experiment [6] is 2.65%. Also, in experiment [7], the RAM network inhibition was 4.23%.

As to `Cc1ccc(Cl)cc1NC(=O)Cn1cc2c(n1)CCCC2`, the growth inhibition in experiment [1] is -3.65%; in experiment [2], 8.66%. In addition, in experiment [3], the viability increase is -2.72%. The viability in experiment [4] was 110%; in experiment [5], 97%. The inhibition in experiment [6] was -0.18%. Also, the RAM network inhibition in experiment [7] was 0.23%.

Turning to `Cn1c(NC(=O)CCC2CCCCC2)cc(=O)n(C)c1=O`, the growth inhibition was -1.97% in experiment [1] and -10.8% in experiment [2]. In experiment [3], the viability increase is 2.29%. Moreover, the results for the viability in experiment [4] and in experiment [5] were 92.9% and 83.6%, respectively. The inhibition in experiment [6] is 0.52%. The RAM network inhibition in experiment [7] was -1.2%.

Take `O=S(=O)(NCC(c1cccnc1)N1CCN(c2ccc(F)cc2)CC1)c1cccs1` (stereo not drawn): the growth inhibition in experiment [1] was -0.1%; in experiment [2] it was -0.165%. The viability increase in experiment [3] was -1.56%. Also, the viability is 87.9% in experiment [4] and 86.8% in experiment [5]. Further, the inhibition in experiment [6] is 2.22%. For the same molecule, the RAM network inhibition in experiment [7] is 3.87%.

Turning to `COc1ccc(-n2c(Cn3c(=O)sc4ccccc43)nnc2SCC(=O)N2CCOCC2)cc1`, the growth inhibition was -0.33% in experiment [1] and 7.95% in experiment [2]. In addition, the viability increase in experiment [3] is 0.3%. For the same molecule, the viability was 102% in experiment [4] and 97% in experiment [5]. In addition, the inhibition in experiment [6] is 0.235%. In addition, the RAM network inhibition in experiment [7] was 1.66%.
